Measured values: ChEMBL document CHEMBL4020705, “Investigation of aryl isonitrile compounds with potent, broad-spectrum antifungal activity” (Bioorg Med Chem, 2017)
In brackets after ≈: the same amount, converted by molar mass.

Tests used:
Candida albicans [1] = test: Fungicidal activity against Candida albicans NR-29448 after 18 hrs; format: functional; conditions: NR-29448, 18 h, read-out: MFC99.9
Outline: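 Starting from the MIC plate, 5 μL aliquots are taken from wells with no growth and spotted onto YPD agar. After 18 h at 37 °C, MFC is recorded as the concentration giving a >99.9% decrease in CFU.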

Candida albicans [2] = test: Antifungal activity against Candida albicans NR-29448 after 44 hrs by broth dilution assay; format: functional; conditions: NR-29448, 44 h
Outline: (§1)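 Yeast broth microdilution per CLSI M27-A3, in RPMI-1640. Incubation is at 37 °C for at least 44 h. MIC is the lowest concentration with no visible growth, read by eye.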

HRT-18 cell line [3] = test: Cytotoxicity against human HRT18 cells assessed as cell viability at 256 uM after 2 hrs by MTS assay; format: cell-based; conditions: hrt-18, 2 h
Outline: (§2)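 HRT-18 cells are grown in RPMI-1640 with 10% fetal horse serum at 37 °C, 5% CO2. Compounds are added in triplicate for 2 h, with DMSO-matched vehicle controls. MTS is then added for 4 h and absorbance read at 490 nm. Viability is given as % of DMSO control, mean ± SD. Two-way ANOVA with Dunnett's test.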

Candida tropicalis [4] = test: Antifungal activity against Candida tropicalis ATCC 13803 after 44 hrs by broth dilution assay; format: functional; conditions: ATCC 13803, 44 h; outline: as §1
Candida albicans [5] = test: Antifungal activity against Candida albicans ATCC 64124 after 44 hrs by broth dilution assay; format: functional; conditions: ATCC 64124, 44 h; outline: as §1
Aspergillus niger [6] = test: Antifungal activity against Aspergillus niger ATCC 6275 after 44 hrs by broth dilution assay; conditions: ATCC 6275, 44 h
Candida albicans [7] = test: Antifungal activity against Candida albicans ATCC 29351 after 44 hrs by broth dilution assay; format: functional; conditions: ATCC 29351, 44 h; outline: as §1
Aspergillus brasiliensis = test: Antifungal activity against Aspergillus brasiliensis ATCC 16404 after 44 hrs by broth dilution assay; conditions: ATCC 16404, 44 h
Pichia kudriavzevii [8] = test: Antifungal activity against Candida krusei ATCC 14243 after 44 hrs by broth dilution assay; format: functional; conditions: ATCC 14243, 44 h; outline: as §1
Candida albicans [9] = test: Antifungal activity against Candida albicans NR-29368 after 44 hrs by broth dilution assay; format: functional; conditions: NR-29368, 44 h; outline: as §1
Candida albicans [10] = test: Antifungal activity against Candida albicans ATCC MYA 573 after 44 hrs by broth dilution assay; format: functional; conditions: ATCC MYA 573, 44 h; outline: as §1
HRT-18 cell line [11] = test: Cytotoxicity against human HRT18 cells assessed as cell viability at 128 uM after 2 hrs by MTS assay; format: cell-based; conditions: hrt-18, 2 h; outline: as §2
Pichia kudriavzevii [12] = test: Antifungal activity against Candida krusei ATCC 34135 after 44 hrs by broth dilution assay; format: functional; conditions: ATCC 34135, 44 h; outline: as §1
Cryptococcus neoformans = test: Antifungal activity against Cryptococcus neoformans NR-41292 after 68 hrs by broth dilution assay; format: functional; conditions: NR-41292, 68 h
Outline: (§3)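 Cryptococcus MIC follows CLSI M27-A3 broth dilution in RPMI-1640. Incubation is at 37 °C for 68 h, and the MIC is read by visual inspection.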

Aspergillus fumigatus [13] = test: Antifungal activity against Aspergillus fumigatus NR-35301 after 44 hrs by broth dilution assay; conditions: NR-35301, 44 h
Candida albicans [14] = test: Antifungal activity against Candida albicans ATCC 27365 after 44 hrs by broth dilution assay; format: functional; conditions: ATCC 27365, 44 h; outline: as §1
Aspergillus niger [15] = test: Antifungal activity against Aspergillus niger ATCC 16888 after 44 hrs by broth dilution assay; conditions: ATCC 16888, 44 h
Nakaseomyces glabratus [16] = test: Antifungal activity against Candida glabrata ATCC MYA-2950 after 44 hrs by broth dilution assay; format: functional; conditions: ATCC MYA-2950, 44 h; outline: as §1
Candida tropicalis [17] = test: Antifungal activity against Candida tropicalis ATCC 1369 after 44 hrs by broth dilution assay; format: functional; conditions: ATCC 1369, 44 h; outline: as §1
Aspergillus fumigatus [18] = test: Antifungal activity against Aspergillus fumigatus NR-35302 after 44 hrs by broth dilution assay; conditions: NR-35302, 44 h
Candida parapsilosis = test: Antifungal activity against Candida parapsilosis ATCC 22019 after 44 hrs by broth dilution assay; format: functional; conditions: Lodderomyces parapsilosis, ATCC 22019, 44 h; outline: as §1
[19] = tested on: Cryptococcus gattii species complex; test: Antifungal activity against Cryptococcus gattii NR-43209 after 68 hrs by broth dilution assay; format: functional, Cryptococcus bacillisporus; conditions: NR-43209, 68 h; outline: as §3
[20] = tested on: Cryptococcus gattii species complex; test: Antifungal activity against Cryptococcus gattii NR-43208 after 68 hrs by broth dilution assay; format: functional, Cryptococcus bacillisporus; conditions: NR-43208, 68 h; outline: as §3
Nakaseomyces glabratus [21] = test: Antifungal activity against Candida glabrata ATCC 66032 after 44 hrs by broth dilution assay; format: functional; conditions: ATCC 66032, 44 h; outline: as §1
Candida albicans [22] = test: Antifungal activity against Candida albicans NR-29446 after 44 hrs by broth dilution assay; format: functional; conditions: NR-29446, 44 h; outline: as §1

CC/C(=C\c1ccccc1)c1ccccc1
MFC (Candida albicans [1]): > 64 µM
MIC (Candida albicans [2]): > 64 µM

N#Cc1ccccc1/C=C/c1ccccc1
MFC (Candida albicans [1]): > 64 µM
MIC (Candida albicans [2]): > 64 µM

Nc1ccccc1/C=C/c1ccccc1
MIC (Candida albicans [2]): 64 µM (≈ 12.5 µg/mL)

N#Cc1ccc(/C=C/c2ccccc2)cc1
Activity (HRT-18 cell line [3]): Non-Toxic
MIC (Candida tropicalis [4]): 4 µM (≈ 0.821 µg/mL)
MIC (Candida albicans [5]): 2 µM (≈ 0.411 µg/mL)
MFC (Candida albicans [1]): > 64 µM
MIC (Aspergillus niger [6]): > 64 µM
MIC (Candida albicans [7]): 1 µM (≈ 0.205 µg/mL)
MIC (Aspergillus brasiliensis): > 64 µM
MIC (Pichia kudriavzevii [8]): 32 µM (≈ 6.57 µg/mL)
MIC (Candida albicans [9]): 2 µM (≈ 0.411 µg/mL)
MIC (Candida albicans [10]): 1 µM (≈ 0.205 µg/mL)
Activity (HRT-18 cell line [11]): Non-Toxic
MIC (Pichia kudriavzevii [12]): 16 µM (≈ 3.28 µg/mL)
MIC (Cryptococcus neoformans): ≤ 0.5 µM
MIC (Aspergillus fumigatus [13]): 64 µM (≈ 13.1 µg/mL)
MIC (Candida albicans [14]): 1 µM (≈ 0.205 µg/mL)
MIC (Aspergillus niger [15]): > 64 µM
MIC (Nakaseomyces glabratus [16]): 8 µM (≈ 1.64 µg/mL)
MIC (Candida tropicalis [17]): 16 µM (≈ 3.28 µg/mL)
MIC (Aspergillus fumigatus [18]): 32 µM (≈ 6.57 µg/mL)
MIC (Candida albicans [2]): 2 µM (≈ 0.411 µg/mL)
MIC (Candida parapsilosis): 2 µM (≈ 0.411 µg/mL)
MIC [19]: ≤ 0.5 µM
MIC [20]: ≤ 0.5 µM
MIC (Nakaseomyces glabratus [21]): 8 µM (≈ 1.64 µg/mL)
MIC (Candida albicans [22]): 1 µM (≈ 0.205 µg/mL)

CC/C(=C\c1ccccc1C#N)c1ccc(OC)cc1
MFC (Candida albicans [1]): > 64 µM
MIC (Candida albicans [2]): > 64 µM

COc1cccc(/C=C/c2ccccc2C#N)c1
MIC (Candida albicans [2]): 16 µM (≈ 3.76 µg/mL)

N#Cc1ccccc1/C=C/c1ccc([N+](=O)[O-])cc1
MFC (Candida albicans [1]): 64 µM (≈ 16 µg/mL)
MIC (Candida albicans [2]): 8 µM (≈ 2 µg/mL)

CCCCc1ccc(/C=C/c2ccccc2C#N)cc1
MFC (Candida albicans [1]): 64 µM (≈ 16.7 µg/mL)
MIC (Candida albicans [2]): 8 µM (≈ 2.09 µg/mL)

N#Cc1cccc(/C=C/c2ccccc2)c1
MFC (Candida albicans [1]): 32 µM (≈ 6.57 µg/mL)
MIC (Candida albicans [2]): 4 µM (≈ 0.821 µg/mL)

N#Cc1ccccc1C=C1CCCCC1
MFC (Candida albicans [1]): > 64 µM
MIC (Candida albicans [2]): 4 µM (≈ 0.789 µg/mL)

COc1ccc(/C=C/c2ccccc2C#N)cc1
MFC (Candida albicans [1]): > 64 µM
MIC (Candida albicans [2]): 1 µM (≈ 0.235 µg/mL)

C/C(=C\c1ccccc1C#N)c1ccccc1
MFC (Candida albicans [1]): > 64 µM
MIC (Candida albicans [2]): 8 µM (≈ 1.75 µg/mL)

N#Cc1ccccc1/C=C/c1ccc(F)cc1
MIC (Candida albicans [2]): 64 µM (≈ 14.3 µg/mL)

N#Cc1ccccc1-c1ccccc1
MFC (Candida albicans [1]): > 64 µM
MIC (Candida albicans [2]): 0.5 µM (≈ 0.0896 µg/mL)

OC(Cn1cncn1)(Cn1cncn1)c1ccc(F)cc1F [FLUCONAZOLE]
MIC (Candida tropicalis [4]): > 64 µM
MIC (Candida albicans [5]): > 64 µM
MFC (Candida albicans [1]): > 64 µM
MIC (Aspergillus niger [6]): > 64 µM
MIC (Candida albicans [7]): ≤ 0.5 µM
MIC (Aspergillus brasiliensis): > 64 µM
MIC (Pichia kudriavzevii [8]): 64 µM (≈ 19.6 µg/mL)
MIC (Candida albicans [9]): > 64 µM
MIC (Candida albicans [10]): > 64 µM
MIC (Pichia kudriavzevii [12]): 64 µM (≈ 19.6 µg/mL)
MIC (Cryptococcus neoformans): 8 µM (≈ 2.45 µg/mL)
MIC (Aspergillus fumigatus [13]): > 64 µM
MIC (Candida albicans [14]): 1 µM (≈ 0.306 µg/mL)
MIC (Aspergillus niger [15]): > 64 µM
MIC (Nakaseomyces glabratus [16]): > 64 µM
MIC (Candida tropicalis [17]): > 64 µM
MIC (Aspergillus fumigatus [18]): > 64 µM
MIC (Candida albicans [2]): 0.5 µM (≈ 0.153 µg/mL)
MIC [19]: 8 µM (≈ 2.45 µg/mL)
MIC [20]: 8 µM (≈ 2.45 µg/mL)
MIC (Nakaseomyces glabratus [21]): > 64 µM
MIC (Candida albicans [22]): > 64 µM
